Measurements reported in PubChem BioAssay.
The source made the active and inactive calls.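 The calls were made as follows, unless noted: active = visually confirmed hit in the image check and inhibition above 20%; inconclusive = visually confirmed hit but inhibition not above 20%; inactive = no visual hit in the image check.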

Key:
[1] = inhibitors of TNFa-induced NFkB p65 translocation, primary screen, imaging, HUVEC, MLSMR starter and 10KST1 sets (AID 438;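 active = inhibition above 20% together with a positive visual image hit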;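 also: compound added about 3h40 before a 20 min TNFalpha stimulation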;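 as to inhibition: signal is the nuclear over cytoplasmic p65 intensity ratio per well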); settings: HUVEC TNFa-induced p65 nuclear translocation; cell count: measured here: nuclei count (cytotoxicity indicator), at 2.08 µM; inhibition: at 2 µM, stronger effect = higher value, 0% TNFa-plus-vehicle, 100% no-TNFa wells
[2] = reduction of polyQ htt aggregates in cells – imaging, exon1htt(103Q)mCFP cells, high-content imaging, primary screen (AID 483;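 active = visual image review flags a hit and inhibition of aggregation exceeds 20%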;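 also: compound exposure lasted 3 days before fixation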;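 as to nuclei count: percent of the per-plate median nuclei count of sample wells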); settings: exon1htt(103Q)mCFP cell line, aggregate imaging, at 2 µM; inhibition of aggregation: stronger effect = higher value; nuclei count: measured here: cell count, toxicity
[3] = endothelial E-selectin expression blockers – imaging, HUVEC, immunofluorescence, MLSMR starter and 10KST1 sets, primary screen (AID 487); settings: HUVEC TNFalpha-induced E-selectin immunofluorescence imaging, at 2 µM; inhibition: stronger effect = higher value; nuclei count: measured here: cell number, toxicity;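 as to inhibition: signal is fraction of cell area covered by stained E-selectin grains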;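 as to nuclei count: 100% = median nuclei count of all wells on the same plate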
[4] = biological target: Voltage-gated potassium channel subunit beta-2 (Rattus norvegicus) (UniProt P62483); assay: inhibitors of rat Kvbeta2 reductase activity – biochemical, NADPH fluorescence, primary screen (AID 622;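 active = fluorescence slope higher than the sample average by over 3 SD, cut at about -0.22 in these data, passing the limit was not always enough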;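 also: slope of raw intensity against log time taken from 70 to 1610 s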); settings: recombinant KvBeta, 4-cyanobenzaldehyde reduction, at 10 µM, stronger effect = higher value
[5] = biological target: Voltage-gated potassium channel subunit beta-2 (Rattus norvegicus) (UniProt P62483); assay: enhancers of rat Kvbeta2 NADPH turnover – biochemical, NADPH fluorescence, primary screen (AID 623;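 active = NADPH fluorescence slope more negative than the mean of all samples by about 3 SD, 99.7% confidence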;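 also: fluorescence intensity change per second fitted from 20 to 320 s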); settings: Recombinant KvBeta, NADPH fluorescence decrease slope, 10 min; at 10 µM; stronger effect = lower value
[6] = biological target: Muscarinic acetylcholine receptor M4 (Homo sapiens) (UniProt P08173); assay: M4-linked GIRK flux change, two-sided – cell-based, HEK293 M4/GIRK, thallium flux, BTC-AM, M4 allosteric agonist project, primary screen (AID 625;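 active = fluorescence slope after compound addition differing from the mean of all tested samples at 99.7% confidence, mostly higher but some lower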;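 also: thallium influx through GIRK channels coupled to M4 in HEK293 cells with BTC-AM dye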); settings: at 10 µM, actives lie on both sides
Method in brief: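 Assay system: HEK293 cells with M4 receptor and GIRK channels / Controls: carbachol and DMSO controls / Schedule: 1 h dye loading, 2 min kinetic read / Technique: kinetic fluorescence with BTC-AM dye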

[7] = blockers of RIG-like receptor reporter activation – cell-based, Sendai virus stimulus, luciferase, 10K MLSCN set, TLR/RLR signaling modifier project, primary screen (AID 602276;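 active = inhibition at or above 50% at 10 µM; inactive = inhibition below 50%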;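 also: firefly luciferase from ISG56 promoter only with Renilla not read in this screen; 0% = Sendai virus plus DMSO and 100% = medium plus DMSO without virus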); settings: HEK293 RL24 IRF3 luciferase reporter, at 10 µM, stronger effect = higher value
[8] = TLR3 IRF3 reporter activation blockers – cell-based, poly I:C stimulus, luciferase, 10K MLSCN set, primary screen (AID 602277;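 active = inhibition of the reporter signal at or above 50%; inactive = inhibition below 50%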); settings: HEK293-TLR3 RL24 IRF3 luciferase reporter, at 10 µM, stronger effect = higher value

Sequence of Muscarinic acetylcholine receptor M4 (Homo sapiens) (P08173 whole entry, looked up): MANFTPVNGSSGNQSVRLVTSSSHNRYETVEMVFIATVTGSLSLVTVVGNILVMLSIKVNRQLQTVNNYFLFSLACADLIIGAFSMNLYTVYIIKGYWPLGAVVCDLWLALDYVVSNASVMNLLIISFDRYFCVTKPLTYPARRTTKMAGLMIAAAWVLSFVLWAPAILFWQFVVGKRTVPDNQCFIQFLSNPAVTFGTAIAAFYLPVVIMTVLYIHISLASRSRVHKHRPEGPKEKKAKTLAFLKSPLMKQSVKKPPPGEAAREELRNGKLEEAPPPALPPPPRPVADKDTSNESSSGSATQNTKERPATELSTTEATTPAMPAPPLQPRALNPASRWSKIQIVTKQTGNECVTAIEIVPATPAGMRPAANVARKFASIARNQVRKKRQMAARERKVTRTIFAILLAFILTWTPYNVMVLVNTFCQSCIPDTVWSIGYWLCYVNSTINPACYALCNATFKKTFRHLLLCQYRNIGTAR
Sequence of Voltage-gated potassium channel subunit beta-2 (Rattus norvegicus) (P62483 whole entry, looked up): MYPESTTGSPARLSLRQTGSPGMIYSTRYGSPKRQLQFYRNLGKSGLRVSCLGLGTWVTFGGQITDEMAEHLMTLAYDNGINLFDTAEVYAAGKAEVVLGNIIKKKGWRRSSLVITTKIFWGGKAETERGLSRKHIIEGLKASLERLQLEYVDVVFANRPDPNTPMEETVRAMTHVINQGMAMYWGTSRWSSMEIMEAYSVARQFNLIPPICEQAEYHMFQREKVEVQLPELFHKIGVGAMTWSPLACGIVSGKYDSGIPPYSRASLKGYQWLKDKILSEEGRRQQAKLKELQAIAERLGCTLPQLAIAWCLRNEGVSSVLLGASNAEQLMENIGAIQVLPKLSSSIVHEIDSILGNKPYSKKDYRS

Row | SMILES | cell count [1] | inhibition [1] | inhibition of aggregation [2] | nuclei count [2] | inhibition [3] | nuclei count [3] | fluorescence slope [4] | NADPH fluorescence slope [5] | fluorescence slope [6] | inhibition [7] | inhibition [8]
1 | Cc1nc(SCC(=O)c2c[nH]c3ccccc23)n[nH]1 | 339 | -6.5% (inactive) | -7.8% (inactive) | 103% | -81.8% (inactive) | 76.3% | -0.472 (inactive) | -6.1e-05 (inactive) | 0.00544 (inactive) | 17.1% (inactive) | 14.3% (inactive)
2 | COc1ccccc1NC(=O)c1ccc(NC(=O)CSc2nnnn2C)cc1 | 253 | -3.2% (inactive) | -0.5% (inactive) | 85.1% | -63% (inactive) | 100% | -0.385 (inactive) | -7.2e-05 (inactive) | 0.00533 (inactive) | 12.1% (inactive) | 25.6% (inactive)
3 | Cc1csc(SCC(=O)NC(=O)NCc2ccccc2)n1 | 624 | -17.1% (inactive) | -16.6% (inactive) | 114% | -30.3% (inactive) | 123% | -0.407 (inactive) | 9.9e-05 (inactive) | 0.0067 (inactive) | 15.1% (inactive) | 20% (inactive)
4 | CC(=O)Nc1cccc(-c2nnc(-c3ccccc3)o2)c1 | 378 | 0.4% (inactive) | 4.1% (inactive) | 105% | -93.4% (inactive) | 136% | -0.582 (inactive) | -3e-05 (inactive) | 0.00721 (inactive) | -35.6% (inactive) | -134% (inactive)
5 | Cc1cc(C)cc(N2CCCn3c2nc2c3c(=O)n(CCN3CCOCC3)c(=O)n2C)c1 | 390 | 3.3% (inactive) | 0.7% (inactive) | 108% | 27.6% (inactive) | 103% | -0.388 (inactive) | 6.6e-05 (inactive) | 0.00574 (inactive) | 18.5% (inactive) | 34.4% (inactive)
6 | CS(=O)(=O)N1CCN(CC2CC3C=CC2C3)CC1 (stereo not drawn) | 367 | -3% (inactive) | -5.6% (inactive) | 94.8% | -18.9% (inactive) | 123% | -0.199 (inactive) | -2e-05 (inactive) | 0.00684 (inactive) | 14.1% (inactive) | 25.1% (inactive)
7 | Cc1ccc(Cn2nnc3c(=O)[nH]c(C4CCN(C(=O)c5cccs5)CC4)nc32)cc1 | 430 | 5.1% (inactive) | -16.4% (inactive) | 106% | -71.2% (inactive) | 109% | -0.546 (inactive) | 1.3e-05 (inactive) | 0.00572 (inactive) | 5.84% (inactive) | 10.8% (inactive)
8 | O=C(c1ccccc1)c1ccc2nc[nH]c2c1 | 762 | -1.2% (inactive) | -14.8% (inactive) | 94.7% | -48.9% (inactive) | 128% | -0.571 (inactive) | -3.1e-05 (inactive) | 0.00464 (inactive) | -13.6% (inactive) | -34.9% (inactive)
9 | c1ccc2c(c1)ccc1nnc(-c3ccc4c(c3)OCO4)n12 | 338 | -1.7% (inactive) | 18.1% (inactive) | 87.8% | -25.6% (inactive) | 108% | -0.58 (inactive) | 1.5e-05 (inactive) | 0.00599 (inactive) | -1.33% (inactive) | 25.4% (inactive)
10 | CS(=O)(=O)N(CC(=O)N1CCN(c2cccc(Cl)c2)CC1)C1CCCCC1 | 645 | -6% (inactive) | 11% (inactive) | 87.4% | 8.8% (inactive) | 78.2% | -0.576 (inactive) | -4.3e-05 (inactive) | 0.00576 (inactive) | 2.97% (inactive) | 0.307% (inactive)
11 | COc1ccc2c(c1)C(=NO)c1cc(OC)ccc1-2 | 667 | -26.7% (inactive) | 15.4% (inactive) | 101% | -48.8% (inactive) | 116% | -0.373 (inactive) | -8e-05 (inactive) | 0.00525 (inactive) | -23.1% (inactive) | -28.9% (inactive)
12 | O=C(COc1ccccc1)NCCSCc1ccco1 | 599 | -59.2% (inactive) | -13.8% (inactive) | 115% | -71.2% (inactive) | 116% | -0.271 (inactive) | -2e-05 (inactive) | 0.00726 (inactive) | -1.72% (inactive) | -10.5% (inactive)
13 | O=C(OCc1nnc(-c2ccccc2)o1)c1ccc(S(=O)(=O)NCc2ccco2)cc1 | 722 | -8.9% (inactive) | -17.9% (inactive) | 89.7% | -51.8% (inactive) | 113% | -0.458 (inactive) | -0.000324 (inactive) | 0.00635 (inactive) | -7.1% (inactive) | 2.67% (inactive)
14 | O=C(C1CC1)N(Cc1ccco1)c1nc(-c2ccccc2)cs1 | 336 | 6.6% (inactive) | 3.5% (inactive) | 104% | -72.7% (inactive) | 109% | -0.445 (inactive) | -8.7e-05 (inactive) | 0.00828 (inactive) | -13.9% (inactive) | -15.4% (inactive)
15 | O=C(NCc1ccc(F)cc1)c1cc(-c2ccco2)on1 | 330 | -17.6% (inactive) | 18.1% (inactive) | 92% | 29.3% (inactive) | 102% | -0.46 (inactive) | -5.1e-05 (inactive) | 0.00521 (inactive) | -17.1% (inactive) | -42.6% (inactive)
16 | Cc1cccc(OCC(=O)N2CCC(c3ccccc3)C2)c1 (stereo not drawn) | 380 | 4.3% (inactive) | -13.6% (inactive) | 101% | -6.3% (inactive) | 115% | -0.426 (inactive) | 1.1e-05 (inactive) | 0.0091 (inactive) | -65.5% (inactive) | -177% (inactive)
17 | Cc1ccc(-n2ncc3c(N4CCN(c5ccc(F)cc5)CC4)ncnc32)c(C)c1 | 514 | -6.8% (inactive) | 4.6% (inactive) | 83.4% | 32.4% (inactive) | 92.4% | -0.521 (inactive) | -0.000115 (inactive) | 0.00599 (inactive) | -19.8% (inactive) | -65.4% (inactive)
18 | Cc1nc(-c2cnn(-c3ccccc3)c2)c2cc(C)oc2n1 | 312 | -2.8% (inactive) | 10.4% (inactive) | 85.8% | -48.6% (inactive) | 159% | -0.572 (inactive) | 9.5e-07 (inactive) | 0.0027 (inactive) | 10.4% (inactive) | -22.9% (inactive)
19 | CS(=O)(=O)N(CC(=O)N1CCCCCC1)c1ccccc1 | 324 | -0.2% (inactive) | 1.9% (inactive) | 82.8% | -11.6% (inactive) | 106% | -0.452 (inactive) | -3.4e-05 (inactive) | 0.00505 (inactive) | 11.4% (inactive) | 8.59% (inactive)
20 | Cc1cccc(N2CCN(C(=O)c3cc4c(=O)[nH]c5ccccc5c4n3C)CC2)c1C | 228 | 5.8% (inactive) | 5.3% (inactive) | 85.4% | -26.1% (inactive) | 106% | -0.529 (inactive) | -2.8e-05 (inactive) | 0.00424 (inactive) | 9.93% (inactive) | -17.5% (inactive)
21 | CCCc1ccc(C(C)NC(=O)c2cnccn2)cc1 (stereo not drawn) | 375 | 0.4% (inactive) | -9.4% (inactive) | 107% | 32.8% (inactive) | 106% | -0.484 (inactive) | -1.5e-05 (inactive) | 0.00486 (inactive) | 15.6% (inactive) | -1.82% (inactive)
22 | COC(=O)C1(C(=O)OC)Sc2ccccc2C1=O | 427 | -11.6% (inactive) | 12.5% (inactive) | 75.3% | 30.1% (inactive) | 97.1% | -0.571 (inactive) | 1.6e-05 (inactive) | 0.0074 (inactive) | 13% (inactive) | 17.2% (inactive)
23 | COc1ccccc1NC(=O)CC(NCc1ccccc1)C(=O)O (stereo not drawn) | 405 | -8.3% (inactive) | -9.7% (inactive) | 63.1% | 14.4% (inactive) | 100% | -0.223 (inactive) | -1.3e-05 (inactive) | 0.00589 (inactive) | 8.88% (inactive) | 5.77% (inactive)
24 | CC(=O)Nc1c(Cl)n(C(C)=O)c2ccccc12 | 432 | -1% (inactive) | -9.1% (inactive) | 100% | -3.8% (inactive) | 103% | -0.304 (inactive) | -2.6e-05 (inactive) | 0.00935 (inactive) | 27.6% (inactive) | 21% (inactive)
25 | Cc1cc(C)c2cc(CN(CC3CCCO3)C(=O)NC3CCCCC3)c(=O)[nH]c2c1 (stereo not drawn) | 598 | -21% (inactive) | -17.9% (inactive) | 109% | -28.1% (inactive) | 94% | -0.567 (inactive) | -5.6e-05 (inactive) | 0.0057 (inactive) | 16.7% (inactive) | 17.3% (inactive)
26 | CCOC(=O)c1[nH]nc(-c2c(O)cc(C)cc2O)c1-c1csc(C)n1 | 495 | -16.3% (inactive) | -2.1% (inactive) | 87.5% | 56.2% (inactive) | 61.3% | -0.453 (inactive) | -0.000313 (inactive) | 0.00535 (inactive) | -7.71% (inactive) | -0.807% (inactive)
27 | Cc1cc(S(=O)(=O)NC2CCCCC2)ccc1OCC(=O)NCc1ccccn1 | 346 | -8.6% (inactive) | 7.8% (inactive) | 96.4% | -70.2% (inactive) | 106% | -0.607 (inactive) | 5.7e-06 (inactive) | 0.0059 (inactive) | 20.7% (inactive) | 34% (inactive)
28 | CCn1cc(/C=C(/C#N)S(=O)(=O)c2ccccc2)cn1 | 593 | -10.9% (inactive) | 7% (inactive) | 75% | -61.5% (inactive) | 99.9% | -0.488 (inactive) | -9.1e-05 (inactive) | 0.00519 (inactive) | -4.56% (inactive) | -9.84% (inactive)
